Assay results from ChEMBL document CHEMBL1955785, “SAR and biological evaluation of 3-azabicyclo[3.1.0]hexane derivatives as μ opioid ligands” (Bioorg Med Chem Lett, 2012).

Experiments:
[1] = Displacement of [3H]DPDPE from delta opioid receptor in dog brain after 90 mins by scintillation counting; design: species or system Canis lupus familiaris
[2] = Displacement of [3H]U-69,593 from kappa opioid receptor in dog brain after 90 mins by scintillation counting; design: species or system Canis lupus familiaris
[3] = Displacement of [3H]DAMGO from mu opioid receptor in dog brain after 90 mins by scintillation counting; design: species or system Canis lupus familiaris
Mu-type opioid receptor [4] = molecular target: T1, Mu-type opioid receptor (Homo sapiens, UniProt P35372); assay: Antagonist activity at human mu opioid receptor by GTP-gamma S binding assay
T1 sequence (P35372 whole entry): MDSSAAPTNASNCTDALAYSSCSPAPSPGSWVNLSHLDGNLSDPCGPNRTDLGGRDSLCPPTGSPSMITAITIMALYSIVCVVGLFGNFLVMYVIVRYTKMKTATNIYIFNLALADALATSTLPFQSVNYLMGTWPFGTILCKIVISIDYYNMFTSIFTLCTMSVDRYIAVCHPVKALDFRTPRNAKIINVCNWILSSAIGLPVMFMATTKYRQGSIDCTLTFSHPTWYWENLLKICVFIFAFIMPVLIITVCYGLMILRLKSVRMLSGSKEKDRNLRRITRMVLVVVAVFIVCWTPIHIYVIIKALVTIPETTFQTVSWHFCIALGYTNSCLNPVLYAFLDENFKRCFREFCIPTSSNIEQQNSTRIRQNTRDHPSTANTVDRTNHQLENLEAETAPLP

[5] = molecular target: Mu-type opioid receptor (Cavia porcellus) (UniProt P97266); assay: Antagonist activity at mu opioid receptor in guinea pig longitudinal muscle myenteric plexus assessed as inhibition of DAMGO-induced twitch tension at 1 uM after 10 mins; type: functional
Mu-type opioid receptor (Cavia porcellus), sequence (P97266 whole entry): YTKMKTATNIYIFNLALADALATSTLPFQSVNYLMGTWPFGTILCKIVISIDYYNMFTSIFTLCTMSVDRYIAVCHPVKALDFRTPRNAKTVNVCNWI
Procedure, shortened: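 Isolated guinea-pig myenteric plexus-longitudinal muscle was stimulated electrically at 0.1 Hz with a 1 ms pulse width at supramaximal voltage, then washed and rested for 20 min. Kappa antagonist nor-binaltorphimine (1 µM, 10 min) and captopril (1 µM) were added. Test compound was added once twitches plateaued, and 10 min later a cumulative DAMGO dose response was built (3 min contact, 1 min recording per concentration).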

Mu-type opioid receptor [6] = molecular target: T1, Mu-type opioid receptor; assay: Displacement of [3H]DAMGO from human mu opioid receptor
Procedure, shortened: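 Human μ receptor filter-binding assay using [3H]DAMGO as the radioligand; Ki derived from displacement.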

SMILES | Ki [1] | Ki [2] | Ki [3] | Ki (Mu-type opioid receptor [4]) | inhibition [5] | Ki (Mu-type opioid receptor [6])
CCCCCCN1C[C@@H]2[C@H](C1)[C@@]2(C)c1cccc(NS(=O)(=O)c2cccnc2)c1 | > 10000 nM | 1530 nM | 71 nM | – | – | –
C[C@]1(c2cccc(NS(C)(=O)=O)c2)[C@@H]2CN(CCCc3ccccc3)C[C@@H]21 | 183 nM | 94 nM | 4.1 nM | 3.5 nM | < 10% | –
C[C@]1(c2cccc(NS(C)(=O)=O)c2)[C@@H]2CN(CC3Cc4ccccc4C3)C[C@@H]21 | 384 nM | 51 nM | 0.55 nM | 0.3 nM | < 10% | 0.81 nM
CCS(=O)(=O)Nc1cccc([C@@]2(C)[C@@H]3CN(CCCc4ccccc4)C[C@@H]32)c1 | 2900 nM | 219 nM | 37 nM | – | – | –
CCCCCCN1C[C@@H]2[C@H](C1)[C@@]2(C)c1cccc(NS(C)(=O)=O)c1 | 869 nM | 270 nM | 14 nM | – | < 10% | –
CCCCCCN1C[C@@H]2[C@H](C1)[C@@]2(C)c1cccc(NS(=O)(=O)C(C)C)c1 | 1580 nM | 791 nM | 14 nM | – | 18% | –
CCCCCCN1C[C@@H]2[C@H](C1)[C@@]2(C)c1cccc(NS(=O)(=O)CCOC)c1 | 464 nM | 172 nM | 10 nM | – | > 10% | –
CC[C@]1(c2cccc(NS(C)(=O)=O)c2)[C@@H]2CN(CCCc3ccccc3)C[C@@H]21 | 79 nM | 67 nM | 1.5 nM | – | < 10% | –
CC[C@]1(c2cccc(NS(C)(=O)=O)c2)[C@@H]2CN(CC3Cc4ccccc4C3O)C[C@@H]21 (stereo not given in full) | 19 nM | 4.5 nM | 0.07 nM | 0.08 nM | – | 0.1 nM
CCCCCCN1C[C@@H]2[C@H](C1)[C@]2(c1cccc(NS(C)(=O)=O)c1)C(C)C | 308 nM | 48 nM | 3 nM | – | 32% | –
CCCCCCN1C[C@@H]2[C@H](C1)[C@@]2(CCC)c1cccc(NS(C)(=O)=O)c1 | 66 nM | 328 nM | 10 nM | – | < 10% | –
CC[C@]1(c2cccc(NS(C)(=O)=O)c2)[C@@H]2CN(CC(O)Cc3ccccc3)C[C@@H]21 (stereo not given in full) | 595 nM | 70 nM | 2.6 nM | 2.5 nM | – | 6.6 nM
CCCCCCN1C[C@@H]2[C@H](C1)[C@@]2(C)c1cccc(NS(=O)(=O)CCC)c1 | > 10000 nM | 1330 nM | 104 nM | – | – | –
CCCCCCN1C[C@@H]2[C@H](C1)[C@@]2(CC)c1cccc(NS(C)(=O)=O)c1 | > 10000 nM | 1340 nM | 50 nM | – | – | –
CC[C@]1(c2cccc(NS(C)(=O)=O)c2)[C@@H]2CN(CC3Cc4ccccc4C3)C[C@@H]21 | 29 nM | 22 nM | 0.2 nM | – | – | –
